ChEMBL document CHEMBL1221254, “Succinic acid amides as P2-P3 replacements for inhibitors of interleukin-1beta converting enzyme (ICE or caspase 1)” (Bioorg Med Chem Lett, 2010)

Key:
[1] = Selectivity ratio of human ICE to caspase 3
[2] = Selectivity ratio of human ICE to caspase 6
Caspase-1 [3] = target: T1, Caspase-1 (Homo sapiens, UniProt P29466); assay: Inhibition of human ICE
T1 sequence (P29466 whole entry): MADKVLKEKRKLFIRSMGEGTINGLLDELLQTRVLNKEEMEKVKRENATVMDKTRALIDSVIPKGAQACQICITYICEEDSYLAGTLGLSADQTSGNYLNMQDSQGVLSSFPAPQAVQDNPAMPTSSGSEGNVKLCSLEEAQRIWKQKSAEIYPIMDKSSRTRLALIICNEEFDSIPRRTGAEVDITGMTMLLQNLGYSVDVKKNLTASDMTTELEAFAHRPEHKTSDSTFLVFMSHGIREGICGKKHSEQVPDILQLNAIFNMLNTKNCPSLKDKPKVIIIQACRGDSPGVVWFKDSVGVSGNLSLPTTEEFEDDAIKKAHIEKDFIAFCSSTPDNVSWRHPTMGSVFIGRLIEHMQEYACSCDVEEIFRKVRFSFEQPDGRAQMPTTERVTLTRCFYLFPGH

[4] = Selectivity ratio of human ICE to caspase 8
[5] = Selectivity ratio of human ICE to caspase 4
Homo sapiens = species on record: Homo sapiens; assay: Half life in human plasma
Caspase-1 [6] = target: T2, Caspase-1 (Mus musculus, UniProt P29452); assay: Inhibition of mouse ICE
T2 sequence (P29452 whole entry): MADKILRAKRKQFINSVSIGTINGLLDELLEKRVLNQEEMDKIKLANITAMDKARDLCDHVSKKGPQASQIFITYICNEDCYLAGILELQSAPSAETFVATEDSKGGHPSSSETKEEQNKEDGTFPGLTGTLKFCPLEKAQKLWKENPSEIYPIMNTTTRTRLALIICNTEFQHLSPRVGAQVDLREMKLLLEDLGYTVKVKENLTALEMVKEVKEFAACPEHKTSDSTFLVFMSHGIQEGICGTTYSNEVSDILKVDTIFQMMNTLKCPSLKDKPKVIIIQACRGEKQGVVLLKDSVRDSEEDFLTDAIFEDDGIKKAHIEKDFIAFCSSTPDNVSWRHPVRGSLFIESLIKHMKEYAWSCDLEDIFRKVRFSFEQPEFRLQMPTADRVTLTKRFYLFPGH

PBMC = assay: Inhibition of LPS-induced IL1-beta production in human PBMC by ELISA; type: functional, cell-based
Procedure, shortened: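 Human PBMC were suspended in RPMI 1640 with glutamine, penicillin, streptomycin and 2% human AB serum, at 10^6 cells per well. Cells were stimulated overnight with 10 ng/mL LPS, with or without inhibitor. Mature IL-1β in the harvested medium was measured by ELISA.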

Mus musculus = assay: Reduction of IL1-beta level in human PBMC cells xenografted SCID mouse at 3 mg/kg, iv after 2 hrs; type: functional; set-up: scale not given: the % may be the effect or the level left
Procedure, shortened: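 huSCID model: SCID mice were injected with human PBMC 15 min before the start. At time zero they received LPS at 5 mg/kg iv. Compound was given at 3 mg/kg iv, and mice were bled at 2 h.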

Row | SMILES | Selectivity ratio [1] | Selectivity ratio [2] | IC50 (Caspase-1 [3]) [nM] | Ki (Caspase-1 [3]) [nM] | Selectivity ratio [4] | Selectivity ratio [5] | half-life (Homo sapiens) [h] | Ki (Caspase-1 [6]) [nM] | IC50 (PBMC) [nM] | Activity (Mus musculus) [%]
1 | Cc1ccc2c(c1)ncn2CCNC(=O)C[C@H](C(=O)N[C@H](C=O)CC(=O)O)C(C)C | > 200 | > 200 | 15.3 | 4.85 | > 200 | > 200 | – | – | – | –
2 | CC(C)[C@H](CC(=O)NCCc1cc(N(C)C)nc2ccccc12)C(=O)N[C@H](C=O)CC(=O)O | > 200 | > 200 | 3.61 | 3 | > 200 | > 200 | – | – | – | –
3 | CC(C)[C@H](CC(=O)NCCn1c(-c2cccnc2)nc2ccccc21)C(=O)N[C@H](C=O)CC(=O)O | > 200 | > 200 | 26.5 | 3.85 | > 200 | > 200 | – | – | – | –
4 | CCC(C)O[C@H]1OC(=O)C[C@@H]1NC(=O)[C@@H](CC(=O)NCCc1cccc2ncccc12)C(C)C (some centres undefined) | > 200 | > 200 | – | – | > 200 | > 200 | 7.7 | – | – | –
5 | Cc1[nH]c2ccccc2c1CCNC(=O)C[C@H](C(=O)N[C@H](C=O)CC(=O)O)C(C)C | – | – | 18 | 1.29 | – | – | – | 13.4 | 1500 | 54
6 | CC(C)[C@H](CC(=O)N(CCOc1ccccc1)CCC(=O)O)C(=O)N[C@H](C=O)CC(=O)O | > 200 | > 200 | 114 | 9.24 | > 200 | > 200 | – | – | – | –
7 | CCC(C)O[C@@H]1OC(=O)C[C@@H]1NC(=O)[C@@H](CC(=O)NCCc1cccc2ncccc12)C(C)C (some centres undefined) | > 200 | > 200 | – | – | > 200 | > 200 | 3.9 | – | – | –
8 | O=C[C@H](CC(=O)O)NC(=O)[C@@H]1CCCN2C(=O)CC[C@H](NC(=O)c3nccc4ccccc34)C(=O)N12 [VRT-18858] | – | – | 3.4 | 0.6 | – | – | – | 7 | 380 | 62
9 | CC(C)[C@H](CC(=O)NCCc1cccc2ncccc12)C(=O)N[C@H]1CC(=O)O[C@H]1OC1CCCC1 | > 200 | > 200 | – | – | > 200 | > 200 | 15.7 | – | – | –
10 | CC(C)[C@H](CC(=O)NCCc1cncc2ccccc12)C(=O)N[C@H](C=O)CC(=O)O | > 200 | > 200 | 12 | 4.3 | > 200 | > 200 | – | – | – | –
11 | Cc1cc2nc(C)n(CCNC(=O)C[C@H](C(=O)N[C@H](C=O)CC(=O)O)C(C)C)c2cc1C | > 200 | > 200 | 9.18 | 1.26 | > 200 | > 200 | – | – | – | –
12 | CC(C)[C@H](CC(=O)NCCNc1cccc(Cl)c1)C(=O)N[C@H](C=O)CC(=O)O | > 200 | > 200 | 11.2 | 0.95 | > 200 | > 200 | – | – | – | –
13 | CC(C)[C@H](CC(=O)N1CCN(c2ccccc2)CC1)C(=O)N[C@H](C=O)CC(=O)O | > 200 | > 200 | 7810 | 1020 | > 200 | > 200 | – | – | – | –
14 | CCO[C@H]1OC(=O)C[C@@H]1NC(=O)[C@@H](CC(=O)NCCc1cccc2ncccc12)C(C)C | > 200 | > 200 | – | – | > 200 | > 200 | 4.3 | – | – | –
15 | CC(C)[C@H](CC(=O)N(CCOc1ccccc1)C(C)C)C(=O)N[C@H](C=O)CC(=O)O | > 200 | > 200 | 584 | 100 | > 200 | > 200 | – | – | – | –
16 | Cc1c(CCNC(=O)C[C@H](C(=O)N[C@H](C=O)CC(=O)O)C(C)C)c2ccccc2n1C | > 200 | > 200 | 42.5 | 0.9 | > 200 | > 200 | – | – | – | –

Row | SMILES | Selectivity ratio [1] | Selectivity ratio [2] | IC50 (Caspase-1 [3]) [nM] | Ki (Caspase-1 [3]) [nM] | Selectivity ratio [4] | Selectivity ratio [5] | half-life (Homo sapiens) [h] | Ki (Caspase-1 [6]) [nM] | IC50 (PBMC) [nM] | Activity (Mus musculus) [%]
17 | CC(=O)N[C@@H](Cc1ccc(O)cc1)C(=O)N[C@H](C(=O)N[C@@H](C)C(=O)N[C@H](C=O)CC(=O)O)C(C)C | > 200 | > 200 | 17 | 0.7 | > 200 | > 200 | – | 9 | 1200 | 69
18 | CC(C)[C@H](CC(=O)NCCCc1ccccc1)C(=O)N[C@H](C=O)CC(=O)O | > 200 | > 200 | – | – | > 200 | > 200 | – | – | – | –
19 | COc1ccc(CCCNC(=O)C[C@H](C(=O)N[C@H](C=O)CC(=O)O)C(C)C)cc1 | > 200 | > 200 | 410 | 70.9 | > 200 | > 200 | – | – | – | –
20 | Cc1cc2ncn(CCNC(=O)C[C@H](C(=O)N[C@H](C=O)CC(=O)O)C(C)C)c2cc1C | > 200 | > 200 | 14.5 | 2.81 | > 200 | > 200 | – | – | – | –
21 | CC(C)[C@H](CC(=O)NCCc1cccc2nc(OCCN(C)C)ccc12)C(=O)N[C@H](C=O)CC(=O)O | > 200 | > 200 | 102 | 16.7 | > 200 | > 200 | – | – | – | –
22 | CC(C)[C@H](CC(=O)NCCn1ccc2ccccc21)C(=O)N[C@H](C=O)CC(=O)O | > 200 | > 200 | 45.3 | 4.03 | > 200 | > 200 | – | – | – | –
23 | CC(C)[C@H](CC(=O)NCCc1c[nH]c2ccccc12)C(=O)N[C@H](C=O)CC(=O)O | > 200 | > 200 | 23.1 | 5.02 | > 200 | > 200 | – | – | – | –
24 | CC(C)[C@H](CC(=O)NCCc1cccc2ccccc12)C(=O)N[C@H](C=O)CC(=O)O | > 200 | > 200 | 5.7 | 0.58 | > 200 | > 200 | – | – | – | –
25 | CC(C)[C@H](CC(=O)NCCc1cccc2ncccc12)C(=O)N[C@H](C=O)CC(=O)O | – | – | 5.81 | 1.81 | – | – | – | 14.4 | 650 | 52
26 | CC(C)[C@H](CC(=O)NCCC(=O)c1ccccc1)C(=O)N[C@H](C=O)CC(=O)O | > 200 | > 200 | 398 | 118 | > 200 | > 200 | – | – | – | –
27 | Cc1nc2ccccc2n1CCNC(=O)C[C@H](C(=O)N[C@H](C=O)CC(=O)O)C(C)C | – | – | 23.8 | – | – | – | – | 18.7 | 2900 | 68
28 | CC(C)[C@H](CC(=O)NCCOc1ccccc1)C(=O)N[C@H](C=O)CC(=O)O | > 200 | > 200 | 539 | 16.9 | > 200 | > 200 | – | – | – | –
29 | CC(C)[C@H](CC(=O)NCCn1cnc2ccccc21)C(=O)N[C@H](C=O)CC(=O)O | > 200 | > 200 | 33.7 | 20 | > 200 | > 200 | – | – | – | –
30 | CC(C)[C@H](CC(=O)NCCc1c[nH]c2ccc(F)cc12)C(=O)N[C@H](C=O)CC(=O)O | > 200 | > 200 | 37 | 7.9 | > 200 | > 200 | – | – | – | –
31 | CC(C)[C@H](CC(=O)NCCc1ccnc2ccccc12)C(=O)N[C@H](C=O)CC(=O)O | > 200 | > 200 | 4.77 | 1.31 | > 200 | > 200 | – | – | – | –
32 | CC(C)[C@H](CC(=O)N1CCCC(Oc2ccccc2)C1)C(=O)N[C@H](C=O)CC(=O)O (some centres undefined) | > 200 | > 200 | 170 | 21.5 | > 200 | > 200 | – | – | – | –
